Assay results: ChEMBL document CHEMBL4371006, “Discovery of N-[4-(Quinolin-4-yloxy)phenyl]benzenesulfonamides as Novel AXL Kinase Inhibitors” (J Med Chem, 2018)
The source made the active and inactive calls. The calls are words filed in the database; no cut-off is given here.

Tests used:
[1] = Apparent permeability from basolateral to apical side in human Caco2 cells at 10 uM after 2 hrs by LC-MS/MS analysis; assay type: ADME, cell-based; details: Caco-2
Procedure, shortened: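 Caco-2 cells differentiated three weeks in 96-well format, monolayer integrity checked by Lucifer yellow transport. Compound at 10 µM for 2 h; apical buffer HBSS/10 mM HEPES/glucose pH 6.5 with 100 µM Lucifer yellow, basolateral buffer pH 7.4. Papp = (dQ/dt)/C0A; efflux ratio Papp(B→A)/Papp(A→B).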

[2] = Intrinsic clearance in human liver microsomes at 5 uM after 60 mins in presence of NADPH by LC-MS/MS analysis; assay type: ADME, Microsome; details: read-out: CLH
Procedure, shortened: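 Compound at 5 µM with 1 mg/mL human or mouse liver microsomes plus an NADPH-regenerating system, in 100 mM potassium phosphate at 37°C. Reactions were stopped with acetonitrile at sampling times. Percent remaining versus time 0 was measured by HPLC, in duplicate.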

[3] = Stability in mouse plasma assessed as parent compound remaining; assay type: ADME, cell-free
[4] = AUC (0 to infinity) in mouse at 1 to 2 mg/kg, iv by LC/MS/MS analysis; assay type: ADME, organism-based; details: in vivo
Procedure, shortened: (§1)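 Male ICR mice (27 ± 5 g, n = 3) dosed iv via tail vein at 2 or 1 mg/kg in 30% PEG400/5% ethanol in water. Jugular blood (0.3 mL, heparin) sampled at set times over 24 h or more; plasma separated, acetonitrile-precipitated, drug quantified by LC/MS/MS; parameters from noncompartmental-type software estimation.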

[5] = AUC (0 to tz) in mouse at 1 to 2 mg/kg, iv by LC/MS/MS analysis; assay type: ADME, organism-based; details: in vivo; procedure, shortened: as §1
[6] = Clearance in mouse at 1 to 2 mg/kg, iv by LC/MS/MS analysis; assay type: ADME, organism-based; details: in vivo
[7] = Toxicity in mouse allografted with AXL expressing mouse MXT cells assessed as weight loss at 15 mg/kg, ip qd administered 21 consecutive days; assay type: organism-based; details: in vivo
[8] = Apparent half-life of the terminal disposition phase in mouse at 3 mg/kg, iv by LC/MS/MS analysis; details: in vivo, read-out: t1/2 lambda z (converted)
[9] = target: Insulin receptor (Homo sapiens) (UniProt P06213); assay: Inhibition of INSR (unknown origin) using fluorescently-labeled peptide as substrate at 10 uM by IMAP fluorescence polarization assay
[10] = target: Serine/threonine-protein kinase MARK2 (Homo sapiens, UniProt Q7KZI7); assay: Binding affinity to MARK2 in SILAC-labeled human MDA-MB-231 cells lysate by mass spectrometry based kinAffinity assay; assay type: subcellular
Serine/threonine-protein kinase MARK2, sequence (Q7KZI7 whole entry): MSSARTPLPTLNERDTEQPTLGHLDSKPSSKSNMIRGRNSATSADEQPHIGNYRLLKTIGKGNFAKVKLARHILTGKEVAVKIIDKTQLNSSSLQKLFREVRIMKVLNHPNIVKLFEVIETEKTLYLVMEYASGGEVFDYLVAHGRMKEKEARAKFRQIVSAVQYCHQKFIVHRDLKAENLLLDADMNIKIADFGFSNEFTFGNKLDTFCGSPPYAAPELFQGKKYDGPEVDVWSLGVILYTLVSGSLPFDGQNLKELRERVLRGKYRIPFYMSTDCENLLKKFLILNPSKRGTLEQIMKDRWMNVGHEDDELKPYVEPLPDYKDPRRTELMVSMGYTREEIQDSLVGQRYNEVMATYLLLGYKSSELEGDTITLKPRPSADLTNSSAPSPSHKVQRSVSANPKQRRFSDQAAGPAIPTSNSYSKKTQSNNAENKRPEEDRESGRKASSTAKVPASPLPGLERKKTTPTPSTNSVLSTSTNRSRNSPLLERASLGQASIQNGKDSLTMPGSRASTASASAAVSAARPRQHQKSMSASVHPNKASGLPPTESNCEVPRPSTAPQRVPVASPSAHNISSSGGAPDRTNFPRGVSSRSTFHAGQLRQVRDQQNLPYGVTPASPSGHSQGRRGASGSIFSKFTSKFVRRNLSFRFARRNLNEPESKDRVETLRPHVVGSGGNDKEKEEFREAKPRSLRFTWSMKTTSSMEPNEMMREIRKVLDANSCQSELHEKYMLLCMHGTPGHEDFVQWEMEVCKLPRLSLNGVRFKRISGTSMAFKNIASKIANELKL
Procedure, shortened: (§2)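 Chemical proteomics: MDA-MB-231 lysate bound to matrix of immobilized broad kinase inhibitors at several densities (BC50), then competed with increasing free compound (CC50); proteins quantified by mass spectrometry, Kd via Cheng-Prusoff. Two competition formats run in parallel to check equilibrium.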

[11] = target: Mitogen-activated protein kinase kinase kinase kinase 5 (Homo sapiens, UniProt Q9Y4K4); assay: Binding affinity to MAP4K5 in SILAC-labeled human MDA-MB-231 cells lysate by mass spectrometry based kinAffinity assay; assay type: subcellular; procedure, shortened: as §2
Mitogen-activated protein kinase kinase kinase kinase 5, sequence (Q9Y4K4 whole entry): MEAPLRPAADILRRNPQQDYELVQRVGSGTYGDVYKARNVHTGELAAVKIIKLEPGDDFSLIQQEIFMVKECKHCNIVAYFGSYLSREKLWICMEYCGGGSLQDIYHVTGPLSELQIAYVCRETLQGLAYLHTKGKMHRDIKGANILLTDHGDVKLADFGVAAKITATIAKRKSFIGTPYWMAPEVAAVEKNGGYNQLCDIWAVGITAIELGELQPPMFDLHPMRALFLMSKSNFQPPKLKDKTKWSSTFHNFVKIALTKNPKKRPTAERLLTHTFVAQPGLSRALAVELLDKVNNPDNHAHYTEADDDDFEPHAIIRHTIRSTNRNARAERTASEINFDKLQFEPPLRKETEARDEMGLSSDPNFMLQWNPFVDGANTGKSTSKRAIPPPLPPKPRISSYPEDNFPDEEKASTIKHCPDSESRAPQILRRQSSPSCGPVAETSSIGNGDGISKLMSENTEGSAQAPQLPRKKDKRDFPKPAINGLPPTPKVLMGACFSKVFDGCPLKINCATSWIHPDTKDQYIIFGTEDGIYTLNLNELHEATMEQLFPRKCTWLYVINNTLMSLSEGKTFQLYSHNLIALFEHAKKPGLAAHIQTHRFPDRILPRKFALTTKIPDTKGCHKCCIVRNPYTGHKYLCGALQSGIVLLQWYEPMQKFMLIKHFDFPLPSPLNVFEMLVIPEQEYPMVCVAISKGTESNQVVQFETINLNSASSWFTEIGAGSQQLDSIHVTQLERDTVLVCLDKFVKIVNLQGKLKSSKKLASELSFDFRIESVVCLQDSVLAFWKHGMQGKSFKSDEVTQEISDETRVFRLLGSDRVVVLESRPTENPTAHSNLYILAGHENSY

[12] = target: Tyrosine-protein kinase Lyn (Homo sapiens, UniProt P07948); assay: Binding affinity to LYN in SILAC-labeled human MDA-MB-231 cells lysate by mass spectrometry based kinAffinity assay; assay type: subcellular; procedure, shortened: as §2
[13] = target: Activin receptor type-1 (Homo sapiens, UniProt Q04771); assay: Binding affinity to ACVR1 in SILAC-labeled human MDA-MB-231 cells lysate by mass spectrometry based kinAffinity assay; assay type: subcellular; procedure, shortened: as §2
Activin receptor type-1, sequence (Q04771 whole entry): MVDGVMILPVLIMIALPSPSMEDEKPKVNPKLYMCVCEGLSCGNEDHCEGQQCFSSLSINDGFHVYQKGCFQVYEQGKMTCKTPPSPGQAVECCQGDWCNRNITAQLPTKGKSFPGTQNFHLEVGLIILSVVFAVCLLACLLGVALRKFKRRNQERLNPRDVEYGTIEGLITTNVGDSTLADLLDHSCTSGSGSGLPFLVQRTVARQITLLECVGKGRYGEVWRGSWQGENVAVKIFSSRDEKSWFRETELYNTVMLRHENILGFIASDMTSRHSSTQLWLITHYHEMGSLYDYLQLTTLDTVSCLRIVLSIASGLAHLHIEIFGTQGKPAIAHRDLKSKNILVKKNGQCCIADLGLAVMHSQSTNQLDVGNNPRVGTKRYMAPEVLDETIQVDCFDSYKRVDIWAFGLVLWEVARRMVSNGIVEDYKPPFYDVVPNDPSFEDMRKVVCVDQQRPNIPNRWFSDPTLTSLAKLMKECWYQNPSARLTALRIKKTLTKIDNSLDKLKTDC

[14] = target: Tyrosine-protein kinase ABL2 (Homo sapiens, UniProt P42684); assay: Binding affinity to ABL2 in SILAC-labeled human MDA-MB-231 cells lysate by mass spectrometry based kinAffinity assay; assay type: subcellular; procedure, shortened: as §2
[15] = target: LIM domain kinase 1 (Homo sapiens, UniProt P53667); assay: Binding affinity to LIMK1 in SILAC-labeled human MDA-MB-231 cells lysate by mass spectrometry based kinAffinity assay; assay type: subcellular; procedure, shortened: as §2
LIM domain kinase 1, sequence (P53667 whole entry, the tested form may be a part): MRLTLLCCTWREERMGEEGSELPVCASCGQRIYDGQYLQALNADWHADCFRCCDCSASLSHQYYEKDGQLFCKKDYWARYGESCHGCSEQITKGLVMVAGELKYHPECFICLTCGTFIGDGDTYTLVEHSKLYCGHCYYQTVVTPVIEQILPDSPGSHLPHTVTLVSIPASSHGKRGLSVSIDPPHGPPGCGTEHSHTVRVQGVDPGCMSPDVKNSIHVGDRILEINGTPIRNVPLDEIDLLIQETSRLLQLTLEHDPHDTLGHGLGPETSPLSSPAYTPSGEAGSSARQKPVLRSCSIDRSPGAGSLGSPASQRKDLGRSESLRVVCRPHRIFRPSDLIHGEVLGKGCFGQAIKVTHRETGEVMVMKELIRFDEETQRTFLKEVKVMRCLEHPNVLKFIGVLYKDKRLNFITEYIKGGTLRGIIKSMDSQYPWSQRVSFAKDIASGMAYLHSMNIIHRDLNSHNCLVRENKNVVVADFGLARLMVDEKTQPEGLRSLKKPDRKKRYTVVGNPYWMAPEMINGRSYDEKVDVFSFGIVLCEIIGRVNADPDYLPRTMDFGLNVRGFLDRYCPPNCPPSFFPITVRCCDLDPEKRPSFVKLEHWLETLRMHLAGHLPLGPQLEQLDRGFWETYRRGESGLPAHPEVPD

[16] = target: Tyrosine-protein kinase Yes (Homo sapiens, UniProt P07947); assay: Binding affinity to YES in SILAC-labeled human MDA-MB-231 cells lysate by mass spectrometry based kinAffinity assay; assay type: subcellular
Procedure, shortened: (§3)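 MDA-MB-231 lysate applied to KinAffinity matrix of immobilized broadband kinase inhibitors at graded densities to obtain BC50 per target. Competition then run with increasing free compound to give CC50; Kd derived by Cheng-Prusoff. Two competition experiments in parallel to check equilibrium, one with lysate pre-incubated with compound before adding matrix. Quantitation by mass spectrometry.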

[17] = target: 5'-AMP-activated protein kinase catalytic subunit alpha-1 (Homo sapiens, UniProt Q13131); assay: Binding affinity to PRKAA1 in SILAC-labeled human MDA-MB-231 cells lysate by mass spectrometry based kinAffinity assay; assay type: subcellular; procedure, shortened: as §3
5'-AMP-activated protein kinase catalytic subunit alpha-1, sequence (Q13131 whole entry): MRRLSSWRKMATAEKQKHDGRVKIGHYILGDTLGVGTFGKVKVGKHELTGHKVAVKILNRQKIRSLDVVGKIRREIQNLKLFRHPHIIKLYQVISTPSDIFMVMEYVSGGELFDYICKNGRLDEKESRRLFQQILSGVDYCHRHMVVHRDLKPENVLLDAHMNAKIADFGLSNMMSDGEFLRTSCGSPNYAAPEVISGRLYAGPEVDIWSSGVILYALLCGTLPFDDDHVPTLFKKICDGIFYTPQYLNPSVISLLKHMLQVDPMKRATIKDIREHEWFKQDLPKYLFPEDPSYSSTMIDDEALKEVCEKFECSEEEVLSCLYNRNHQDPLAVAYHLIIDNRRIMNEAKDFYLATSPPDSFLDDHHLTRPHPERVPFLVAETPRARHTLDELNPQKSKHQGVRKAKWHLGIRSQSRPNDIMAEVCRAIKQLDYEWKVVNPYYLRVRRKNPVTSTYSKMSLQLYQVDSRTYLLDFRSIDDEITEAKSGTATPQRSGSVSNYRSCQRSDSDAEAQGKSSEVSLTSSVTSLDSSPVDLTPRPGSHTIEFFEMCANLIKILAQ

[18] = target: 5'-AMP-activated protein kinase subunit beta-2 (Homo sapiens, UniProt O43741); assay: Binding affinity to PRKAB2 in SILAC-labeled human MDA-MB-231 cells lysate by mass spectrometry based kinAffinity assay; assay type: subcellular; procedure, shortened: as §3
[19] = target: 5'-AMP-activated protein kinase subunit gamma-2 (Homo sapiens, UniProt Q9UGJ0); assay: Binding affinity to PRKAG2 in SILAC-labeled human MDA-MB-231 cells lysate by mass spectrometry based kinAffinity assay; assay type: subcellular; procedure, shortened: as §3
5'-AMP-activated protein kinase subunit gamma-2, sequence (Q9UGJ0 whole entry): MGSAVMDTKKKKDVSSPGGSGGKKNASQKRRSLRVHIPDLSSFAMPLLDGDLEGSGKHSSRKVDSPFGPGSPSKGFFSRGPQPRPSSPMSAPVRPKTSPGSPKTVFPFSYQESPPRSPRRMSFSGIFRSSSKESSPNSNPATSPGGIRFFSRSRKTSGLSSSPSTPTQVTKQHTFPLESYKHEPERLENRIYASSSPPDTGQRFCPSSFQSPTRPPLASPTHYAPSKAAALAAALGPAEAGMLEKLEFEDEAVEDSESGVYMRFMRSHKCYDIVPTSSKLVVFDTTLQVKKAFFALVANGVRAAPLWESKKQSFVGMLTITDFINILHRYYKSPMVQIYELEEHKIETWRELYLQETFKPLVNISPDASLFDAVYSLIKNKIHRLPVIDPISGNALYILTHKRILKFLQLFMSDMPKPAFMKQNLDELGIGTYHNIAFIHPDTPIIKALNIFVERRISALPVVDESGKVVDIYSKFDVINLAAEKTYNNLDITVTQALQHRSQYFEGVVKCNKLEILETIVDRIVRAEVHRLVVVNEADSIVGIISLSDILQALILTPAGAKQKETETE

[20] = target: TGF-beta receptor type-2 (Homo sapiens, UniProt P37173); assay: Binding affinity to TGFBR2 in SILAC-labeled human MDA-MB-231 cells lysate by mass spectrometry based kinAffinity assay; assay type: subcellular; procedure, shortened: as §3
[21] = target: Mitogen-activated protein kinase kinase kinase kinase 3 (Homo sapiens, UniProt Q8IVH8); assay: Binding affinity to MAP4K3 in SILAC-labeled human MDA-MB-231 cells lysate by mass spectrometry based kinAffinity assay; assay type: subcellular; procedure, shortened: as §2
[22] = target: Serine/threonine-protein kinase 4 (Homo sapiens, UniProt Q13043); assay: Binding affinity to MST1 in SILAC-labeled human MDA-MB-231 cells lysate by mass spectrometry based kinAffinity assay; assay type: subcellular; procedure, shortened: as §3
[23] = target: Mitogen-activated protein kinase kinase kinase 2 (Homo sapiens, UniProt Q9Y2U5); assay: Binding affinity to MAP3K2 in SILAC-labeled human MDA-MB-231 cells lysate by mass spectrometry based kinAffinity assay; assay type: subcellular; procedure, shortened: as §2
[24] = target: Serine/threonine-protein kinase SIK2 (Homo sapiens, UniProt Q9H0K1); assay: Binding affinity to QIK in SILAC-labeled human MDA-MB-231 cells lysate by mass spectrometry based kinAffinity assay; assay type: subcellular; procedure, shortened: as §3
Serine/threonine-protein kinase SIK2, sequence (Q9H0K1 whole entry): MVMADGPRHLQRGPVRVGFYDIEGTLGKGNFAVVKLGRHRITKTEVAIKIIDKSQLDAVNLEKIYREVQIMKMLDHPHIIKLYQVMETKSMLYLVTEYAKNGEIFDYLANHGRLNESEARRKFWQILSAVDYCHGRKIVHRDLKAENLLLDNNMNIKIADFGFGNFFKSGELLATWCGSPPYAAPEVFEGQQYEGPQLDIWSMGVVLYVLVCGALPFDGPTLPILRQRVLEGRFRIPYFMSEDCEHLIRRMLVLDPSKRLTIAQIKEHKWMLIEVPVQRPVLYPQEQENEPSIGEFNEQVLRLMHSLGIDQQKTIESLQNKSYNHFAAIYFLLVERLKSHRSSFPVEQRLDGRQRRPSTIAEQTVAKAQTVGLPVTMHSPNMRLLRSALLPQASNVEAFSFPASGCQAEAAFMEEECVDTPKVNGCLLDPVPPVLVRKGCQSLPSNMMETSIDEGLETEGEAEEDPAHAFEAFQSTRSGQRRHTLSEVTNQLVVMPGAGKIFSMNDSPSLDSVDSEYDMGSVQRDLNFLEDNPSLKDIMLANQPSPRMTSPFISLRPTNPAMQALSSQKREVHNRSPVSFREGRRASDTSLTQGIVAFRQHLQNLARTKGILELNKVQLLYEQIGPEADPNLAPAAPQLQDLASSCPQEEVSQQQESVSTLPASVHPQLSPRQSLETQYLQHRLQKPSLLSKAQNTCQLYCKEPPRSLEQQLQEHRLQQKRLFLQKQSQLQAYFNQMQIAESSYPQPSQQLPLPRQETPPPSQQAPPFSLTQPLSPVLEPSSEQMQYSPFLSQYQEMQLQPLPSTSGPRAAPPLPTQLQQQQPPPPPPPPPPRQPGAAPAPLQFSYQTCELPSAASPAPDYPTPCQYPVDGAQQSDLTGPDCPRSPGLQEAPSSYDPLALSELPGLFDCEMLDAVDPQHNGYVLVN

[25] = target: Serine/threonine-protein kinase 3 (Homo sapiens, UniProt Q13188); assay: Binding affinity to MST2 in SILAC-labeled human MDA-MB-231 cells lysate by mass spectrometry based kinAffinity assay; assay type: subcellular; procedure, shortened: as §3
[26] = target: Dual specificity mitogen-activated protein kinase kinase 2 (Homo sapiens, UniProt P36507); assay: Binding affinity to MAP2K2 in SILAC-labeled human MDA-MB-231 cells lysate by mass spectrometry based kinAffinity assay; assay type: subcellular; procedure, shortened: as §2
[27] = target: Mitogen-activated protein kinase kinase kinase 3 (Homo sapiens, UniProt Q99759); assay: Binding affinity to MAP3K3 in SILAC-labeled human MDA-MB-231 cells lysate by mass spectrometry based kinAffinity assay; assay type: subcellular; procedure, shortened: as §2

Row | Kd(free) [10] [nM] | Kd(free) [11] [nM] | Kd(free) [12] [nM] | Kd(free) [13] [nM] | Kd(free) [14] [nM] | Kd(free) [15] [nM] | Kd(free) [16] [nM] | Kd(free) [17] [nM] | Kd(free) [18] [nM] | Kd(free) [19] [nM] | Kd(free) [20] [nM] | Kd(free) [21] [nM] | Kd(free) [22] [nM] | SMILES | Papp B→A at 2 h, 10 µM [1] [×10⁻⁶ cm/s] | microsomal CLint at 5 µM [2] [µL/min/mg] | Stability [3] [%] | AUC(0-inf) [4] [ng·h/mL] | AUC [5] [ng·h/mL] | clearance [6] [mL/min/kg] | half-life [8] [h] | other results
1 |  |  |  |  |  |  |  |  |  |  |  |  |  | COc1cc2c(Oc3ccc(NS(=O)(=O)c4cc(F)ccc4F)cc3F)ccnc2cc1OCCCN1CCCC(C)C1 (stereo unspecified) | 14.6 | 18.3 | 98.8 | 1400 | 669 | 11.7 | 8.5 | Activity [7]: Non-Toxic
2 |  |  |  |  |  |  |  |  |  |  |  |  |  | COc1cc2c(Oc3ccc(NS(=O)(=O)c4ccccc4C(F)(F)F)cc3F)ccnc2cc1OCCCN1CCN(C)CC1 |  |  |  |  |  |  |  | inhibition [9]: Active
3 | 7086 | 8 | 11 | > 70 | 16 | 93 | 40 | 786 | 1907 | 2296 | 7385 | 1367 | 2080 | COc1cc2c(Oc3ccc(NS(=O)(=O)c4c(F)cccc4F)cc3F)ccnc2cc1OCCCN1CCN(C)CC1 |  |  |  |  |  |  |  | Kd(free) [23]: 5518 nM; Kd(free) [24]: 3545 nM; Kd(free) [25]: 5223 nM; Kd(free) [26]: 8852 nM
4 | 4455 | 24 | 29 | 52 | 71 | 130 | 178 | 616 | 969 | 1078 | 1860 | 2080 | 2433 | COc1cc2c(Oc3ccc(NS(=O)(=O)c4cc(F)ccc4F)cc3F)ccnc2cc1OCCCN1CCN(C)CC1 | 17 | 60.5 | 108 | 2650 | 1430 | 6.67 | 18.7 | Kd(free) [27]: 3133 nM; Kd(free) [23]: 4396 nM; Kd(free) [24]: 4518 nM; Kd(free) [25]: > 6454 nM; Kd(free) [26]: 6917 nM
